Assay outcomes as filed in PubChem BioAssay.
Sampled rows, rich in hits. Any-hit rate of the full collection: about 9.2%.
bCat KO growth: primary screen for growth suppressors in beta-catenin knockout HCT116 cells (colon tumor, human); HCT116 beta-catenin knockout viability, CellTiter-Glo, 60 h; active compounds read low; viability, % at 10 µM; hit rate 1.5% among 140,000; AID 818, 2007;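 active = viability at or under a set limit, the compound median less 4 SD, cut at about 6% in these data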
L major viab: Leishmania major promastigote growth inhibition, primary screen | Leishmania major promastigotes, resazurin fluorescence viability | inhibition, % at 10 µM | hit rate 9% among 200,000 | AID 1063, 2008; in the data active = inhibition above about 50%;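 also: promastigotes grown with compound for 44 hours at 28 °C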
HCT116 PTEN-null: growth suppression of PTEN-null HCT116, primary screen, cell-based, CellTiter-Glo; viability, % at 10 µM; AID 827, 2007; hit rate 1.2% among 140,000; HCT116 PTEN-null viability, 60 h; active compounds read low;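 active = viability at or below a set limit, 4 SD under the median of all tested compounds, cut at about 3.7% in these data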;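 also: PTEN knockout HCT116 line with beta catenin targeted HCT116 as companion control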
Dynein cargo inh: inhibitors of GR-EGFP nuclear translocation, primary screen, dynein cargo transport inhibitor project, imaging, high-content, 3617.4 mouse cells; test concentration mostly 20 µM; stimulated with dexamethasone, 1 µM; active compounds read low; z-score, hits read low; hit rate 0.47% among 220,000; AID 1381, 2008;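 active = plate z-score of nuclear minus cytoplasmic receptor signal below a set negative limit, without overly bright fluorescence or cell loss, cut at about -3.5 in these data, passing the limit was not always enough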;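 also: z-score of nuclear minus cytoplasmic ring GR-EGFP intensity difference per well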
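medium = tetracycline-free induction medium containing charcoal-stripped FBS | probe or stimulus = dexamethasone, 1.0 µM final | timing = 48 h induction, then 1 h compound, then 30 min agonist, 37 °C | detection = automated 10x imaging of fixed Hoechst-stained cells | read-out basis = nuclear versus cytoplasmic GR-EGFP signal, averaged per well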
Autophagy mod: autophagy modulators in MEF cells, primary screen, imaging, high-content, MEF GFP-LC3; MEF GFP-LC3 puncta imaging; test concentration mostly 10 µM; calls only at 10 µM (by protocol); hit rate 0.98% among 190,000; AID 463193, 2010;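 active = percentage of spot-positive cells more than 3 SD above its plate mean, without a fluorescence outlier flag or 80% toxicity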
Large screens that a line does not name were inactive.

COCCCNC(=O)/C(C#N)=C/c1ccc(OCC(=O)O)c(OC)c1	none
Cc1ccc2c(c1)nnn2C1CCN(CC(=O)NCc2ccccc2F)CC1	none (no result: bCat KO growth, HCT116 PTEN-null)
Cc1c(N=C2N=C(NC(=O)c3cccs3)c3ccccc32)c(=O)n(-c2ccccc2)n1C	Autophagy mod active (no result: bCat KO growth, HCT116 PTEN-null)
COc1cc(NC(=O)c2ccccc2F)c(OC)cc1NC(=O)CN1CCOCC1	none (no result: bCat KO growth, HCT116 PTEN-null)
CCOC(=O)C(=N/O)/C(C)=N/NC(=O)C(=O)Nc1cc(Cl)ccc1Cl	none (no result: bCat KO growth, L major viab, HCT116 PTEN-null, Autophagy mod)
CCC(=O)N1CCN(c2ccc(NC(=O)c3cc4ccccc4o3)cc2Cl)CC1	bCat KO growth 2.5, HCT116 PTEN-null 3.1
O=C1NC2(CCCCC2)Cc2ccccc21	none
COc1cc(C(=O)Nc2nc(-c3cc(C)ccc3C)c(C)s2)ccc1OCC(=O)Nc1ccc(F)cc1	none
CCCN1CC(O)=C(C#N)C1=O	none (no result: bCat KO growth, HCT116 PTEN-null)
O=C1CCC(C(=O)OCC(=O)N2N=C3/C(=C/c4ccccc4)CCCC3C2c2ccccc2)N1 (centres undefined)	none
CCOC(=O)c1cc(-c2ccccc2)n(CCC(=O)O)c1C	none
O=C(Nc1cccc(C(F)(F)F)c1)C(SCCO)c1ccccc1 (centres undefined)	none
COc1ccc(S(=O)(=O)N2CCN(c3ccc4nnc(-c5ccc(F)cc5)n4n3)CC2)cc1	L major viab 98.6
Cc1ccc(C)c(NC(=S)NCCSc2ccc(Cl)cc2)c1	none
COC(=O)c1ccc(NC(=S)NCC2CC2)cc1	none (no result: bCat KO growth, HCT116 PTEN-null)
O=C(NC(NC(=S)Nc1cccc(Cl)c1)C(Cl)(Cl)Cl)OCc1ccccc1 (centres undefined)	L major viab 100
Cc1ccc(OCC(=O)NNC(=O)c2ccoc2C)c(Br)c1	L major viab 72.3
CCOc1cccc(C(=O)Nc2cccc(-c3nnc(-c4ccc(C)cc4)o3)c2)c1	bCat KO growth 1.7, HCT116 PTEN-null 3.1, Autophagy mod active
CC(CN1CCCCC1)OC(=O)C(C)(c1ccccc1)c1ccccc1 (centres undefined)	L major viab 100.2
Cc1ccc(NCCC#N)cc1C	L major viab 50
COc1cc(C(=O)NC(C(=O)Nc2cccc(C(C)=O)c2)C(C)C)cc(OC)c1OC (centres undefined)	none (no result: bCat KO growth, HCT116 PTEN-null)
Cc1cccc(/C=C(\c2nc3ccccc3[nH]2)S(=O)(=O)c2ccccc2)c1	bCat KO growth 1.9, L major viab 100.4, HCT116 PTEN-null 0.9
O=C(Nc1ccc(Cl)c(S(=O)(=O)N2CCOCC2)c1)c1ccccc1-c1ccc(C(F)(F)F)cc1	L major viab 99
C/C(=N\O)c1ccc2c3ccccc3n(C)c2c1	none
CC1(C(=O)OCC(=O)Nc2ccc3ccccc3c2)CC1(Cl)Cl (centres undefined)	none (no result: bCat KO growth, HCT116 PTEN-null)
CN(C)c1nc2ccccc2c(N)c1-c1ccccc1	L major viab 96
O=C(c1ccccn1)N1N=C2/C(=C/c3ccccc3)CCCC2C1c1ccccc1 (centres undefined)	L major viab 93.9
CCOC(=O)c1ccc(NC(=O)Cn2nnc(-c3ccccc3)n2)cc1	none
COc1ccc(CC2(CO)CCN(S(=O)(=O)c3sccc3C)CC2)cc1	none (no result: bCat KO growth, HCT116 PTEN-null)
COc1ccc(/C=C/C(=O)c2ccccc2)cc1Cn1nnc2ccccc21	bCat KO growth 2.9, L major viab 100.0, HCT116 PTEN-null 2.8
CN1CCc2c(sc3c2C(=O)NC(c2ccccn2)N3)C1 (centres undefined)	none
O=C(CCN1CCOCC1)Nc1ccc2c(c1)CCC2	none
Cc1ccc(NC(=S)N(Cc2cccs2)Cc2cc3cccc(C)c3[nH]c2=O)cc1	L major viab 91.9
COc1ccc(CCC(=O)NC2=NCCS2)cc1OC	none
Cc1cc2nc(SCCOC(=O)Nc3ccc(Cl)cc3)nc(C)c2cc1C	none
COc1ccc(NC(=O)CC(NCc2ccccn2)C(=O)O)cc1 (centres undefined)	none (no result: bCat KO growth, HCT116 PTEN-null)
COc1ccc(CN(Cc2ccccn2)S(=O)(=O)c2ccc(-n3cnnn3)c(OC)c2)cc1	L major viab 80
CC(NCc1cc(Br)ccc1OCC(=O)NCc1ccccc1)c1ccccc1 (centres undefined)	L major viab 97.6, Autophagy mod active (no result: bCat KO growth, HCT116 PTEN-null)
Cc1ccc2c(c1)Oc1ccc(NC(=O)CCl)cc1C(=O)N2	L major viab 98.5, Autophagy mod active (no result: bCat KO growth, HCT116 PTEN-null)
COC(=O)[C@H](C)NC(=O)NCc1ccccc1	none (no result: bCat KO growth, L major viab, HCT116 PTEN-null, Autophagy mod)
COc1ccc(C(=O)CSc2nnc(CN3CCCC3)n2-c2ccc(F)cc2)c(OC)c1	L major viab 80
CCN(CC)CCCNC(=O)c1cc2c(Cl)nc3ccccc3c2s1	L major viab 98.2 (no result: bCat KO growth, HCT116 PTEN-null)
CCOc1ccc(/C=C/C2=Cc3c(sc(NC(=O)CSc4n[nH]c(N)n4)c3C#N)C(C)(C)C2)cc1	L major viab 100.3
CC(=O)c1cccc(NC(=O)c2oc(C)nc2C)c1	L major viab 71.8
CCC(=O)NC(=S)NNC(=O)c1ccc(NC(=O)c2ccccc2)cc1	L major viab 99 (no result: bCat KO growth, HCT116 PTEN-null)
O=C(Nc1ccc(Cl)c(S(=O)(=O)Nc2ccccc2Cl)c1)c1cccs1	L major viab 77.2
Cc1ccc(NC(=S)N2CCCN(Cc3ccc(F)cc3)C2)c(C)c1	L major viab 89 (no result: bCat KO growth, HCT116 PTEN-null)
CCOC(=O)N1CCN(C(=O)CSCc2ccccc2)CC1	L major viab 51
CC(C)CC(=O)Nc1ccc(F)c(Cl)c1	L major viab 60
c1ccc(OCCn2cnc3ccccc32)cc1	L major viab 51.6
COc1ccc(O)c(C(=O)c2cc(C(=O)NCCc3ccccc3)c(=O)n(CCc3ccccc3)c2)c1	L major viab 77
CCOc1cccc2sc(N(CCCN(C)C)C(=O)c3ccc(S(=O)(=O)N(C)c4ccccc4)cc3)nc12	L major viab 88.3 (no result: bCat KO growth, HCT116 PTEN-null)
COc1cc(C(=O)OC2CSCC2NC(=O)c2ccccc2)cc(OC)c1OC (centres undefined)	none (no result: bCat KO growth, HCT116 PTEN-null)
CCCCCCCCCCOC(=O)C[N+](C)(C)C/C=C(/C)Cl	L major viab 100
CC(C)CC1NC(=O)N(Cc2cc(=O)n3ccsc3n2)C1=O (centres undefined)	none (no result: bCat KO growth, HCT116 PTEN-null)
Cc1cccc(C)c1NC(=O)COC(=O)c1cccnc1	Autophagy mod active (no result: bCat KO growth, HCT116 PTEN-null)
CCC(CO)NCc1cc(OC)c(OCC(=O)NCCc2ccccc2)cc1Br (centres undefined)	L major viab 96.6
O=C(/C=C/c1cccs1)Nc1ccc(N2CCOCC2)c(S(=O)(=O)Nc2ccccc2Cl)c1	L major viab 99
COc1ccc(C(=O)C2CCCN(C(=O)Cn3nc(C)cc3C)C2)cc1F (centres undefined)	none (no result: bCat KO growth, L major viab, HCT116 PTEN-null, Autophagy mod)
COc1ccccc1NS(=O)(=O)c1cc(NC(=O)/C=C/c2cccs2)ccc1N1CCOCC1	L major viab 99
CCOC(=O)c1cc2c(ccn2-c2ccc(F)cc2)n1CC(=O)N1CCN(C(=O)c2ccco2)CC1	none
COCCOC(=O)C1=C(C)N=C2SCCC(=O)N2C1c1cccc(Br)c1 (centres undefined)	none
Cc1c(N=C2N=C(NC(=O)NC(C)(C)C)c3ccccc32)c(=O)n(-c2ccccc2)n1C	none (no result: bCat KO growth, HCT116 PTEN-null)
COc1cc(NC(=O)Nc2cccc(Cl)c2)c(OC)cc1NC(=O)CN1CCCCC1	L major viab 51
